From ChEMBL document CHEMBL2424632, “Substituted 2-hydroxy-N-(arylalkyl)benzamides induce apoptosis in cancer cell lines” (Eur J Med Chem, 2013)

The molecules below were run on MCF7 (assay: Cytotoxicity against human MCF7 cells after 72 hrs by calcein-AM assay). Details: MCF7, 72 h.
Format: functional, cell-based

`O=C(N[C@@H](Cc1ccccc1)C(=O)Nc1ccc(Cl)cc1)c1ccc(Cl)cc1O` and `O=C(N[C@@H](Cc1ccccc1)C(=O)Nc1ccc(Cl)cc1)c1cc(Cl)ccc1O` are within 1.5-fold of each other in IC50: 9.1 µM for the first, 7.9 µM for the second.

`CC(C)[C@H](NC(=O)c1cc(Cl)ccc1O)C(=O)Nc1cccc(Cl)c1` and `CC(C)[C@H](NC(=O)c1ccc(Cl)cc1O)C(=O)Nc1ccc(Cl)c(Cl)c1` cannot be ordered by IC50: greater than 10 µM for the first, greater than 10 µM for the second.

`O=C(N[C@@H](CC1CCCCC1)C(=O)Nc1ccc(Br)cc1)c1cc(Cl)ccc1O` and `O=C(N[C@@H](CC1CCCCC1)C(=O)Nc1cccc(C(F)(F)F)c1)c1cc(Cl)ccc1O` are within 1.5-fold of each other in IC50: 1.9 µM for the first, 2.3 µM for the second.

`C[C@H](NC(=O)c1ccc(Cl)cc1O)C(=O)Nc1ccc(Cl)c(Cl)c1` and `C[C@H](NC(=O)c1ccc(Cl)cc1O)C(=O)Nc1ccc(Cl)cc1` cannot be ordered by IC50: greater than 12.5 µM for the first, greater than 10 µM for the second.

`CC(C)[C@H](NC(=O)c1ccc(Cl)cc1O)C(=O)Nc1ccc(Br)cc1` and `Cc1ccc(NC(=O)[C@H](C)NC(=O)c2cc(Cl)ccc2O)cc1` cannot be ordered by IC50: greater than 10 µM for the first, greater than 10 µM for the second.

`O=C(N[C@@H](Cc1ccccc1)C(=O)Nc1cccc(Cl)c1)c1cc(Cl)ccc1O` and `O=C(N[C@@H](Cc1ccccc1)C(=O)Nc1ccc(Cl)c(Cl)c1)c1cc(Cl)ccc1O` cannot be ordered by IC50: greater than 10 µM for the first, greater than 10 µM for the second.

First: O=C(CNC(=O)c1cc(Cl)ccc1O)Nc1ccc(Cl)c(Cl)c1
Second: O=C(N[C@@H](Cc1ccccc1)C(=O)Nc1ccc(Cl)c(Cl)c1)c1ccc(Cl)cc1O
The IC50 of the first is higher: greater than 20 µM for the first, 7.3 µM for the second.

Compared with `CC[C@H](CO)Nc1nc(NCc2ccccc2)c2ncn(C(C)C)c2n1` [SELICICLIB], `C[C@@H](NC(=O)c1cc(Cl)ccc1O)C(=O)Nc1ccc(Cl)cc1` is higher in IC50: 12.3 µM for the first, greater than 20 µM for the second.

With `C[C@H](NC(=O)c1ccc(Cl)cc1O)C(=O)Nc1ccc(C(F)(F)F)cc1` the IC50 was greater than 12.5 µM.

The molecules below were run on G-361 (assay: Induction of apoptosis in human G361 cells assessed as caspase-3/7 activation at 2 uM after 24 hrs by fluorescence assay relative to control). Details: not given.
Format: functional
In short: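 G361 cells seeded at 20,000 per well overnight, then exposed 24 h to compound at 2 µM final. 3x caspase-3/7 buffer (HEPES pH 7.4, NaCl, KCl, MgCl2, EGTA, NP-40, CHAPS, sucrose, DTT, PMSF) with Ac-DEVD-AMC substrate added; incubated 37 °C, fluorescence read after 4 h at 346/442 nm; activity expressed relative to untreated cells.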

In the case of `O=C(N[C@@H](CC1CCCCC1)C(=O)Nc1ccc(Br)cc1)c1cc(Cl)ccc1O`, the “fold change (FC)” value is reported as greater than 10.
In the case of `O=C(N[C@@H](CC1CCCCC1)C(=O)Nc1cccc(C(F)(F)F)c1)c1cc(Cl)ccc1O`, the “fold change (FC)” value is reported as greater than 10.

What follows are molecules tested on HOS (assay: Cytotoxicity against human HOS cells after 72 hrs by calcein-AM assay). Details: not given.
Format: functional, cell-based

`O=C(N[C@@H](CC1CCCCC1)C(=O)Nc1ccc(Br)cc1)c1cc(Cl)ccc1O` and `O=C(N[C@@H](CC1CCCCC1)C(=O)Nc1cccc(C(F)(F)F)c1)c1cc(Cl)ccc1O` are within 1.5-fold of each other in IC50: 3.3 µM for the first, 3.4 µM for the second.

Each molecule was assayed on K562 (assay: Cytotoxicity against human K562 cells after 72 hrs by calcein-AM assay). Details: K562, 72 h.
Format: functional, cell-based

`O=C(N[C@@H](Cc1ccccc1)C(=O)Nc1ccc(Cl)cc1)c1ccc(Cl)cc1O` and `O=C(N[C@@H](Cc1ccccc1)C(=O)Nc1ccc(Cl)cc1)c1cc(Cl)ccc1O` cannot be ordered by IC50: greater than 10 µM for the first, greater than 10 µM for the second.

`CC(C)[C@H](NC(=O)c1cc(Cl)ccc1O)C(=O)Nc1cccc(Cl)c1` and `CC(C)[C@H](NC(=O)c1ccc(Cl)cc1O)C(=O)Nc1ccc(Cl)c(Cl)c1` cannot be ordered by IC50: greater than 10 µM for the first, greater than 10 µM for the second.

`O=C(N[C@@H](CC1CCCCC1)C(=O)Nc1ccc(Br)cc1)c1cc(Cl)ccc1O` and `O=C(N[C@@H](CC1CCCCC1)C(=O)Nc1cccc(C(F)(F)F)c1)c1cc(Cl)ccc1O` are within 1.5-fold of each other in IC50: 3 µM for the first, 3.4 µM for the second.

`C[C@H](NC(=O)c1ccc(Cl)cc1O)C(=O)Nc1ccc(Cl)c(Cl)c1` and `C[C@H](NC(=O)c1ccc(Cl)cc1O)C(=O)Nc1ccc(Cl)cc1` cannot be ordered by IC50: greater than 12.5 µM for the first, greater than 10 µM for the second.

`CC(C)[C@H](NC(=O)c1ccc(Cl)cc1O)C(=O)Nc1ccc(Br)cc1` and `Cc1ccc(NC(=O)[C@H](C)NC(=O)c2cc(Cl)ccc2O)cc1` cannot be ordered by IC50: greater than 10 µM for the first, greater than 10 µM for the second.

`O=C(N[C@@H](Cc1ccccc1)C(=O)Nc1cccc(Cl)c1)c1cc(Cl)ccc1O` and `O=C(N[C@@H](Cc1ccccc1)C(=O)Nc1ccc(Cl)c(Cl)c1)c1cc(Cl)ccc1O` cannot be ordered by IC50: greater than 10 µM for the first, greater than 10 µM for the second.

`O=C(CNC(=O)c1cc(Cl)ccc1O)Nc1ccc(Cl)c(Cl)c1` and `O=C(N[C@@H](Cc1ccccc1)C(=O)Nc1ccc(Cl)c(Cl)c1)c1ccc(Cl)cc1O` cannot be ordered by IC50: greater than 20 µM for the first, greater than 10 µM for the second.

`C[C@H](NC(=O)c1ccc(Cl)cc1O)C(=O)Nc1ccc(C(F)(F)F)cc1` and `C[C@@H](NC(=O)c1cc(Cl)ccc1O)C(=O)Nc1ccc(Cl)cc1` cannot be ordered by IC50: greater than 12.5 µM for the first, greater than 20 µM for the second.

What follows are molecules tested on G-361 (assay: Cytotoxicity against human G361 cells after 72 hrs by calcein-AM assay). Details: G-361, 72 h.
Format: functional, cell-based

`O=C(N[C@@H](CC1CCCCC1)C(=O)Nc1ccc(Br)cc1)c1cc(Cl)ccc1O` and `O=C(N[C@@H](CC1CCCCC1)C(=O)Nc1cccc(C(F)(F)F)c1)c1cc(Cl)ccc1O` are the same in IC50: 1.3 µM for the first, 1.3 µM for the second.

What follows are molecules tested on HeLa (assay: Cytotoxicity against human HeLa cells after 72 hrs by calcein-AM assay). Details: not given.
Format: functional, cell-based

`O=C(N[C@@H](CC1CCCCC1)C(=O)Nc1ccc(Br)cc1)c1cc(Cl)ccc1O` and `O=C(N[C@@H](CC1CCCCC1)C(=O)Nc1cccc(C(F)(F)F)c1)c1cc(Cl)ccc1O` are the same in IC50: 1.3 µM for the first, 1.3 µM for the second.

Each molecule was assayed on HCT-116 (assay: Cytotoxicity against human HCT116 cells after 72 hrs by calcein-AM assay). Details: HCT-116, 72 h.
Format: functional, cell-based

`O=C(N[C@@H](CC1CCCCC1)C(=O)Nc1ccc(Br)cc1)c1cc(Cl)ccc1O` and `O=C(N[C@@H](CC1CCCCC1)C(=O)Nc1cccc(C(F)(F)F)c1)c1cc(Cl)ccc1O` are within 1.5-fold of each other in IC50: 2 µM for the first, 1.5 µM for the second.
